In the library only some 2.4% were active in any assay of this set; here they are far more common.
Calb FLC = C. albicans growth modulation with fluconazole; 0.57% of 300,000 active; C. albicans CaCi-2 (fluconazole-resistant clinical isolate) + fluconazole, Alamar Blue growth, 48 h; growth inhibition, % (concentration not given with the values);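 active = growth inhibition above about 58% in most replicates, limit read from the data, passing the limit was not always enough; inconclusive = exactly half the replicates above a set limit; inactive = most replicates below a set limit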;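 also: all wells also contain fluconazole at 8 µg/ml as a sub-toxic cotreatment; 0% = median of DMSO wells and 100% = median of geldanamycin control wells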
SR-BI DiI-HDL act = activators of SR-BI mediated HDL lipid uptake. activation, % at 12.5 µM. CHO ldlA[mSR-BI] cells, DiI-HDL uptake fluorescence, 3 h; 100 = double the neutral-control signal. 0.096% of 320,000 active. AID 504775;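 active = mean replicate activation of at least 60% and every replicate at or above 60%; inconclusive = mean or all-replicate condition met, but not both; inactive = mean below 60% and not all replicates reaching 60%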;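 also: 0% = median plate neutral-control signal and 100% = twice that signal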
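Assay system: CHO ldlA[mSR-BI] cells, LDL receptor-null, SR-BI overexpressing; medium: Ham's F12 with 0.5% BSA, HEPES 25 mM, pH 7.4; also added: DiI-HDL 10 µg/mL; timing: 3 h uptake period with compound, 37 °C; signal: DiI fluorescence, bottom read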
beta cell repl = inducers of beta-cell replication in MIN6 cells; MIN6 cells proliferation, ATPlite luminescence, 48 h; cells starved in 0.2% serum; 100% = growth in 10% serum; proliferation, % at 10 µM; 0.29% of 330,000 active; AID 2380;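 active = compounds whose signal lies at least 3.5 SD above the mean of all wells on their plate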;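 also: 0% = DMSO-treated cells in low-serum medium and 100% = 10% serum control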
m5-HT2A agonist = agonists of mouse serotonin 5-HT2A receptor (HTR2A) | 0.66% of 360,000 active | CHO-K1 mHTR2A beta-arrestin complementation, luminescence; percent of 30 µM serotonin response | AID 624169 | P35363 | activation, % at 7.6 µM;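 active = activation above a run cutoff, the mean activation of all tested compounds plus 3 SD, cut at about 14% in these data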;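 also: 0% = plate median of compound wells and 100% = 30 µM serotonin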
Insulin prom up = MIN6 insulin promoter up-regulation. MIN6 insulin promoter-GFP reporter, high-content imaging; hits give high values. z-score at 5 µM. 0.3% of 190,000 active;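 active = z-score above 3 at 5 µM with at least 500 cells counted in the well; inconclusive = wells under 500 cells, flagged as cytotoxic or low count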
SR-BI HDL uptake = inhibitors of mouse SR-BI mediated HDL lipid uptake; Q61009; ldlA[mSR-BI] CHO cells, DiI-HDL uptake fluorescence, 3 h; inhibition, % at 12.5 µM; 0.96% of 320,000 active;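 active = mean replicate inhibition of at least 70% and a set share of replicates each scoring 70 or more; inconclusive = meets just one of the two criteria; inactive = fails both criteria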;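 also: 0% = median of neutral control wells and 100% = median of positive control wells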
Target sequence (Q61009 whole entry, looked up): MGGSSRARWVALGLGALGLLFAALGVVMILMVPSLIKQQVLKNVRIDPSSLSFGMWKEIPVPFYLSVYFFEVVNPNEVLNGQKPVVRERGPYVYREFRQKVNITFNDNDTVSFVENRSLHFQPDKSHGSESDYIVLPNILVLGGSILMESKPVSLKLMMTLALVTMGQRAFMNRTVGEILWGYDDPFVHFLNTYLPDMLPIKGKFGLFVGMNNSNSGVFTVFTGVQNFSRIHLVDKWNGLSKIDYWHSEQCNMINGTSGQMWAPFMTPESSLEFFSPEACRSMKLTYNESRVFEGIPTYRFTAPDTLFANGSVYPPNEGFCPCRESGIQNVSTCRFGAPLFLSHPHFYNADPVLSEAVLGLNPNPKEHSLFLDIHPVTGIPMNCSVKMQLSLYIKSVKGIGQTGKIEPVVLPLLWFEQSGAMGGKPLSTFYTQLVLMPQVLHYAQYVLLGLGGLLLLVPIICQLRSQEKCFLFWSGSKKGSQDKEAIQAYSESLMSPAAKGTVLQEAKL
An asterisk follows results filed as active; ! = a repeat was not active.

For O=C(Nc1ccccc1N1CCN(c2ccccc2)CC1)c1ccccc1F the results were Calb FLC -11.0, SR-BI DiI-HDL act -75.0, beta cell repl -4.7, m5-HT2A agonist 0.5, Insulin prom up -0.15 and SR-BI HDL uptake 75.0*.
Screening O=C(CSc1nc(Cc2ccccc2)nc2ccccc12)c1ccc2c(c1)OCCO2 returned Calb FLC -10.6, SR-BI DiI-HDL act -30.5, beta cell repl -2.0, m5-HT2A agonist 19.4*, Insulin prom up 0.03 and SR-BI HDL uptake 30.5.
`CC1C(=O)C(C)C(c2cc(Cl)ccc2O)NC1c1cc(Cl)ccc1O` (configuration not stated) gave SR-BI DiI-HDL act -85.6, beta cell repl -5.1, m5-HT2A agonist -8.1 and SR-BI HDL uptake 85.6*.
Screening COc1ccc(C(=O)Nc2nc3ccc(OC)cc3s2)cc1 returned Calb FLC -0.7, SR-BI DiI-HDL act -53.5, beta cell repl -5.0, m5-HT2A agonist -2.7 and SR-BI HDL uptake 53.5.
For CC(C)c1cc(CN2C(C)COCC2C)cc(C(C)C)c1O (configuration not stated) the results were SR-BI DiI-HDL act -9.5, m5-HT2A agonist -0.8 and SR-BI HDL uptake 9.5.
For CCOc1ccc(OCCn2ccnc2)cc1 the results were Calb FLC 15.0, SR-BI DiI-HDL act 16.3, beta cell repl 0.0, m5-HT2A agonist 1.2, Insulin prom up 1.06 and SR-BI HDL uptake -16.3.
Screening O=C(OCN1C(=O)c2ccccc2C1=O)c1cc(S(=O)(=O)N2CCOCC2)ccc1F returned SR-BI DiI-HDL act 9.2, beta cell repl -2.0, m5-HT2A agonist 1.3 and SR-BI HDL uptake -9.2.
Screening COc1cccc(N2CCN(c3ncnc4c3[nH]c3ccc(F)cc34)CC2C)c1 (configuration not stated) returned Calb FLC -5.1, SR-BI DiI-HDL act -71.8, beta cell repl -6.1, m5-HT2A agonist 31.9*, Insulin prom up -3.69 and SR-BI HDL uptake 71.8*.
Screening Cc1cccc(C)c1NC(=S)NC(=O)c1cccc(Cl)c1 returned m5-HT2A agonist -3.8.
CCN(CC)c1ccc(C(=C2C=CC(=[N+](CC)CC)C=C2)c2ccc(S(=O)(=O)O)cc2S(=O)(=O)[O-])cc1 was read as SR-BI DiI-HDL act 17.2, m5-HT2A agonist -8.9 and SR-BI HDL uptake -17.2.
`Cc1cc(-c2cccs2)c2c(N)c(C(=O)c3ccc4c(c3)OCO4)sc2n1` gave Calb FLC -4.4, SR-BI DiI-HDL act -7.6, beta cell repl 0.0, m5-HT2A agonist -0.3, Insulin prom up 4.7* and SR-BI HDL uptake 7.6.
For O=C(Nc1ccccc1)c1cc(C2COCCN2C(=O)C2CC2)on1 (configuration not stated) the results were m5-HT2A agonist 4.2.
CN(C)c1ccc(N=Cc2cccn2C)cc1 was read as Calb FLC 84.5*, SR-BI DiI-HDL act -24.2, beta cell repl 0.0, m5-HT2A agonist 2.1 and SR-BI HDL uptake 24.2.
Nc1sc2c(c1C(=O)NC1CCS(=O)(=O)C1)CCCC2 (configuration not stated) was read as Calb FLC 11.7, SR-BI DiI-HDL act -11.0, beta cell repl -0.5, m5-HT2A agonist 22.4*, Insulin prom up 0.6 and SR-BI HDL uptake 11.0.
`Cc1sc(NC(=O)/C=C/c2ccc(C(C)C)cc2)c(C#N)c1C` gave Calb FLC -1.7, SR-BI DiI-HDL act -78.0, beta cell repl -2.8, m5-HT2A agonist -1.1 and SR-BI HDL uptake 78.0*.
`O=C(NNC(=O)c1cc2ccccc2cc1O)NC1CCCCC1` gave Calb FLC inconclusive, SR-BI DiI-HDL act -114.7, beta cell repl -2.8, m5-HT2A agonist -0.9 and SR-BI HDL uptake 114.7*.
Screening C=CCNc1sc(C(=O)c2ccccc2)c(N)c1-c1nc2ccccc2s1 returned Calb FLC 44.4, SR-BI DiI-HDL act -90.9, beta cell repl -5.4, m5-HT2A agonist 3.5, Insulin prom up -0.75 and SR-BI HDL uptake 90.9*.
